NPY-Y1 PAM-ag = potentiates or activates human NPY-Y1 receptor; activation, % at 3.6 µM; NPY-Y1 expressing cells, potentiator/agonist activation; hit rate 0.37% among 220,000; AID 1304; in the data active means activation above about 33%, passing the limit was not always enough;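 further: cells stimulated with NPY at EC10 then isoproterenol at EC100; 0% = low agonist plus stimulus and 100% = saturating agonist plus stimulus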
NPY Y2 blocker = blocks the human neuropeptide Y Y2 receptor; NPY-Y2 expressing cells, antagonist mode; hit rate 0.99% among 140,000; inhibition, % at 2.7 µM; AID 793; P49146;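 further: 0% = vehicle with agonist challenge and 100% = reference antagonist with challenge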
Target sequence (P49146 whole entry, looked up): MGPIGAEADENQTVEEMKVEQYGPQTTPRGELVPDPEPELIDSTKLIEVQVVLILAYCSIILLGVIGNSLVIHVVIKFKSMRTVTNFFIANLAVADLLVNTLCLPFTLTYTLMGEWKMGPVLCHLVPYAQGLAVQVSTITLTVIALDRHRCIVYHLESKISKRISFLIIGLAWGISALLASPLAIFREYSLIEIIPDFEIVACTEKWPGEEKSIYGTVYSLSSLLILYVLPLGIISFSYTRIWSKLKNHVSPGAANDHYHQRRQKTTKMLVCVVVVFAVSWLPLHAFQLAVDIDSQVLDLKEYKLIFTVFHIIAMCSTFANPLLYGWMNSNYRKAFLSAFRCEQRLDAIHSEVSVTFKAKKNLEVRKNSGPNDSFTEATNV
NPY-Y1 antag = NPY-Y1 (human) receptor antagonism | P25929 | hit rate 1% among 200,000 | inhibition, % at 3.6 µM | HEK293-CNG Y1 cells, membrane potential fluorescence; NPY at EC95, then isoproterenol;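 active means inhibition above the campaign mean inhibition of all tested compounds plus 3 SD, cut at about 20% in these data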;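 further: 0% = DMSO wells given NPY plus isoproterenol and 100% = isoproterenol alone without NPY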
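Assay system: HEK293 cells with Y1 receptor plus CNG channel | Probe or stimulus: NPY (25 nM), isoproterenol (1 µM), Ro 20-1724 (25 µM) | Timing: Compound incubation 1 h at room temperature, readout 45 min post-stimulation | Measured by: Membrane-potential fluorescent dye readout | Benchmarks: High control isoproterenol alone, low control NPY with isoproterenol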
NPY2 pot ag = potentiators or agonists of human neuropeptide Y receptor Y2. P49146. cells expressing NPY-Y2, potentiator/agonist read-out. activation, % at 3.6 µM. hit rate 0.45% among 220,000. AID 1359; in the data active means activation above about 27%;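 further: cells stimulated with NPY near EC25 plus isoproterenol at EC100; 0% = vehicle plus submaximal agonist and 100% = vehicle plus saturating agonist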
Rad51 HR inh = Rad51 (human) homologous recombination inhibition. Q06609. hRad51 DNA strand exchange, fluorescence dequenching. inhibition, % at 10 µM. hit rate 0.085% among 200,000. AID 1385;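 active means inhibition above 40% at the single screening dose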;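 further: 0% = DMSO control wells and 100% = blanks with heterologous ssDNA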
Target sequence (Q06609 whole entry, looked up): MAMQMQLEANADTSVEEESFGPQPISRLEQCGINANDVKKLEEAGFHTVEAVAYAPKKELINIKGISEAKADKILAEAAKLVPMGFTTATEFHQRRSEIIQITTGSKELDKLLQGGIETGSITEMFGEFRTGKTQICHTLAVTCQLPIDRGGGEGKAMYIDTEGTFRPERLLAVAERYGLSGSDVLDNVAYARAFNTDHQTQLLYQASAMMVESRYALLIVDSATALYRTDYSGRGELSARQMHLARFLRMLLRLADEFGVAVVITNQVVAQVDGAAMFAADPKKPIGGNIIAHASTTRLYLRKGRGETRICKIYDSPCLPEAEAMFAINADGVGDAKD
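Test system – preformed human Rad51 ssDNA filaments · Reagent – Donor/quencher-labelled 47-bp dsDNA substrate · Incubation – 37 °C 15-min filament assembly, 30-min compound preincubation, 15-min exchange · Signal – FRET fluorescence dequenching, excitation 485 nm, emission 520 nm · Read-out – percent inhibition from fluorescence, normalised to plate control and blank means · Benchmarks – plate control and blank wells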
Measles CPE = protection of cells from measles virus. Measles virus-infected cells, CPE protection, absorbance. hit rate 1.5% among 140,000. protection (pct of control), % at 4 µM; in the data active means protection mostly above about 24%, no sharp cut-off; inactive means mostly below about 26%
NPY-Y1 ant conf = human NPY-Y1 antagonism, confirmation; shares compounds with NPY-Y1 antag; HEK293-CNG NPY-Y1, membrane potential fluorescence, cAMP; NPY challenge against isoproterenol-raised cAMP; inhibition, % at 3.6 µM; hit rate 21% among 1,200; in the data active means inhibition above about 20%;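 further: 0% = vehicle with agonist plus stimulus and 100% = stimulus alone without agonist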
NPY2 antag ctr = antagonizes human NPY-Y2, counter-screen to NPY-Y1 antagonists. shares compounds with NPY-Y1 antag. HEK293 NPY-Y2 CNG membrane potential fluorescence, antagonism; cells given NPY, then isoproterenol. inhibition, % at 3.6 µM. hit rate 28% among 1,200;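 further: 0% = DMSO with agonist challenge and 100% = reference antagonist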
An asterisk follows results filed as active; / = not tested or not shown. A selection: hits, their analogues and other compounds. The true share with any hit is near 2.8%. Unless noted, no stated cut-off is given here; in the data, active means inhibition above about 17%; inactive means the rest.

SMILES | NPY-Y1 PAM-ag | NPY Y2 blocker | NPY-Y1 antag | NPY2 pot ag | Rad51 HR inh | Measles CPE | NPY-Y1 ant conf | NPY2 antag ctr
O=C(COC(=O)c1ccc(Cl)nc1)c1ccc2c(c1)OCCO2 | -18 | / | 10 | -9 | -3 | / | / | /
CN(C[C@H](Cc1ccccc1)N(C[C@H](Cc1ccccc1)N(CCc1cc(C(F)(F)F)cc(C(F)(F)F)c1)N=O)N=O)N=O | -12 | / | 22* | -14 | -6 | / | 19 | 8
CCOC(=O)C1(CCc2ccccc2)CCN(Cc2c(O)cccc2OC)CC1 | -33 | / | 33* | -11 | 9 | / | 27* | 25*
CCCn1nnc(NC(=O)c2cccc(Cl)c2)n1 | 10 | 2 | 51* | -9 | 2 | 4 | 1 | 1
COc1ccc(-n2c(SCC(=O)NNC(=O)c3ccc(C)cc3)nnc2-c2ccncc2)cc1 | -47 | 2 | 4 | 4 | -5 | 21 | / | /
OCC1(Cc2ccccc2Cl)CCN(C/C=C/c2ccccc2)CC1 | -22 | / | 27* | -29 | 7 | / | 15 | 12
COc1ccccc1OCC(=O)Nc1cccc(-c2nc3ccccc3o2)c1 | -67 | 14 | 20* | -27 | 11 | 12 | 16 | 10
COc1cc(NC(=O)Cc2c(C(=O)O)n(C)c3ccccc23)cc(OC)c1OC | -6 | / | 3 | -11 | -19 | / | / | /
CCOC(=O)N1CCN(C(=O)c2ccc3c(=O)n(-c4cc(OC)ccc4OC)c(=S)[nH]c3c2)CC1 | 13 | / | 2 | 18 | / | / | / | /
COc1ccc(CN(C)CC(=O)c2c(N)n(Cc3ccccc3)c(=O)n(C)c2=O)c(OC)c1 | -38 | 14 | 24* | -3 | -4 | 4 | 11 | 8
Cc1ccc(-n2nc3c(Cl)nnc(C)c3c2C)cc1 | -1 | 4 | 4 | -14 | -4 | 19 | / | /
COc1ccc(CN(C(=O)c2nsc(Cl)c2Cl)C(C(=O)NC2CCCCC2)c2ccc(OC)cc2)cc1 (centres undefined) | -24 | 17 | 22* | -24 | 1 | 18 | 20 | 16
O=C1c2ccccc2C(=O)c2c1ccc(C(=O)N1CCCCC1)c2NCCO | 21 | -2 | 2 | 2 | 2 | 25 | / | /
O=C(Nc1cccc(Cl)c1)OCc1cn(-c2ccc(Cl)cc2)nn1 | 0 | 7 | 20* | 3 | / | 2 | 8 | 12
O=C(O)c1cc(Cl)c(Cl)cc1C(=O)Nc1cccc2cccnc12 | -19 | 4 | -5 | 3 | 3 | 14 | / | /
CNc1nc(-c2ccccc2)nc(-c2ccc(OC)cc2)c1C#N | -6 | / | 11 | 8 | -6 | / | / | /
CCC(C)(C(=O)NC1CCCC1)N(Cc1ccco1)C(=O)c1ccc2c(c1)OCO2 (centres undefined) | 0 | 14 | 37* | -20 | -1 | 17 | 17 | 12
Cc1cccc(OCC(=O)Nc2cccc(-c3nnc(-c4ccccc4)o3)c2)c1C | -7 | 3 | -10 | 12 | 3 | 6 | / | /
CCOC(=O)c1cc(C)nc(Sc2ccc(C)cc2)c1C#N | -27 | / | / | -12 | 4 | / | / | /
CCCSc1nc2cc(OC)c(OC)cc2c(=N)n1CCCN1CCOCC1 | -52 | / | 71* | -43 | -24 | / | 22* | 32*
CN(C)c1cc(NC(=O)CNC(C)(C)CC(C)(C)C)c2ccccc2n1 | -46 | / | 28* | -24 | -10 | / | 23* | 42*
Cc1ccc(SCC(=O)Nc2ccc(N3CCOCC3)cc2)c(C)c1 | 11 | / | -1 | 7 | 5 | / | / | /
CCCc1nc2ccccc2c(C(=O)OCC(=O)NCc2ccc3c(c2)OCO3)c1CC | -17 | 14 | 9 | -17 | 7 | 8 | / | /
O=C(CN1CCN(S(=O)(=O)c2ccccc2)CC1)Nc1ccc([N+](=O)[O-])cc1 | 7 | -2 | -3 | -3 | 8 | 10 | / | /
Cc1cc(NC(=O)/C=C/c2ccccc2)c(C(C)C)cc1O | -17 | / | 28* | -18 | -4 | / | 25* | 24*
SMILES | NPY-Y1 PAM-ag | NPY Y2 blocker | NPY-Y1 antag | NPY2 pot ag | Rad51 HR inh | Measles CPE | NPY-Y1 ant conf | NPY2 antag ctr
Cc1nc2nc(SCC(=O)O)nn2c(C)c1Cc1ccccc1Cl | -28 | / | 23* | -12 | 13 | / | 12 | 6
CCCn1c(C(C)C)n[nH]c1=S | 0 | / | / | -12 | 8 | / | / | /
CCCCn1c(SCC(=O)N2CCC(C)CC2)nc2ccsc2c1=O | 21 | 17 | 21* | -19 | -6 | 25 | 13 | 4
CCCCn1c(SCC(=O)NC(C)CC)nc2ccc(N3CCOCC3)cc2c1=O (centres undefined) | 5 | 2 | 23* | 8 | / | 16 | -1 | 3
O=C(O)c1cc2c(s1)-c1ccccc1CC2 | -31 | 13 | 21* | -16 | -2 | 10 | 10 | 13
Cc1ccc(NC(=O)COC(=O)C(NS(=O)(=O)c2ccc(Cl)cc2)C(C)O)cc1C (centres undefined) | 4 | 2 | -5 | 4 | 10 | 17 | / | /
N#Cc1c(N2CCN(C(=O)c3ccccc3Cl)CC2)nc(-c2ccccc2)c2c1CCCC2 | 5 | 7 | 6 | 1 | / | 3 | / | /
COC(=O)c1cc(NC(=O)CN(c2ccc(OC)cc2)S(=O)(=O)c2ccc(F)cc2)ccc1Cl | -2 | 1 | 5 | 14 | -1 | 19 | / | /
CCN(C(=S)NC(=O)c1ccccc1Br)C1CCCCC1 | 10 | 0 | 7 | -6 | / | 4 | / | /
O=C1C(Nc2ccccc2)=C(N2CCCCC2)C(=O)c2ccccc21 | -20 | 1 | 3 | 2 | -5 | 11 | / | /
COc1cccc(C(=O)NC2CCCC2)c1 | 9 | / | -6 | 7 | -137 | / | / | /
O=C(NC1CCCC1)C(c1cccs1)N(C(=O)c1ccco1)c1ccc2c(c1)OCO2 (centres undefined) | 8 | 6 | 4 | -9 | -1 | 15 | / | /
CCOc1cccc(-c2nc(C(N)=O)c3[nH]c(=O)n(-c4cccc(Cl)c4)c3n2)c1O | 10 | -1 | 0 | -2 | 3 | 15 | / | /
CCC1(C(=O)c2ccccc2)C(c2ccc([N+](=O)[O-])cc2)C1(C(=O)OC)C(=O)OC (centres undefined) | -34 | 9 | 22* | -8 | 7 | 15 | 7 | 4
Cc1ccc(-n2ncc3c(=O)[nH]c(SCC(=O)N4CCOCC4)nc32)cc1 | -9 | -1 | 3 | 16 | / | 6 | / | /
Cn1c2c(c(=O)n(C)c1=O)C(C(F)(F)F)(C(F)(F)F)N=C(CCC1CCCCC1)N2 | -35 | 10 | 22* | -9 | -16 | 4 | 18 | 40*
O=C1CC(N2CCCCCC2)C(=O)N1c1ccc2c(c1)OCO2 (centres undefined) | -9 | -1 | 2 | -4 | 7 | 7 | / | /
COc1ccc(/C(N)=N/OC(=O)CSc2ccc(C)cc2)cc1OC | -31 | 11 | 21* | -20 | -4 | 4 | 10 | 14
O=C1N(c2ccccc2)C[C@@H]2C[C@@H](c3cc4ccccc4o3)N3CCC[C@@]123 | -8 | / | 27* | -5 | -106 | / | 18 | 12

Screening data deposited in PubChem by several laboratories.
